This note sets out measurements from ChEMBL document CHEMBL4033794, “Discovery of Trifluoromethyl Glycol Carbamates as Potent and Selective Covalent Monoacylglycerol Lipase (MAGL) Inhibitors for Treatment of Neuroinflammation” (J Med Chem, 2018).

Data set [1] can be described thus: Thermodynamic solubility of the compound at pH 6.5 after 24 hrs. Format: physicochemical. To be noted: buffer, read-out: Therm_solubility.
The nature of data set [2]: Drug metabolism in human hepatocytes assessed as glucuronide conjugate formation. Type of data set: ADME, cell-based, Hepatocyte.
The next data set addresses CYP2D6 (Homo sapiens, UniProt P10635). The data set can be described thus: Inhibition of CYP2D6 (unknown origin) at 3 uM. Format: ADME. In a few lines: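 Competitive inhibition screen of CYP3A4, 2D6, 2C9, 2C8 and 1A2 using isoform-relevant probe substrates, compound at 3 μM.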
The species entered for data set [3] is Mus musculus. The settings on record: C57BL6J, 1 mg/kg.
Data set [4] in a line: Unbound fraction in C57BL6J mouse brain at 1 mg/kg, sc measured up to 24 hrs post dose by HPLC-MS/MS analysis. Format: ADME, organism-based.
The nature of data set [5]: Intrinsic clearance in human hepatocytes in presence of CYP inhibitor ABT. The settings on record: with ABT (CYP inhibitor), concentration not stated, read-out: CLH. Type of data set: ADME, cell-based, Hepatocyte. The method in brief: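 Cryopreserved human hepatocyte substrate-depletion assay run with ABT present; scaled intrinsic clearance in mL/min/kg.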
A short description of data set [6]: Cmax in C57BL6J mouse brain at 1 mg/kg, sc up to 24 hrs post dose. Type of data set: ADME, organism-based. On the set-up: dose 1 mg/kg, route subcutaneous.
The species named for data set [7] is Mus musculus. The settings on record: C57BL6J, 1 mg/kg. This is another data set of the same source.
The test system of data set [8] is Mus musculus. Put plainly: Time at which unbound brain concentration stays above in vitro MAGL IC50 in C57BL6J mouse at 1 mg/kg, sc up to 24 hrs post dose. The method in brief:
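Male C57BL6J mice dosed 1 mg/kg SC in DMSO:Cremophor:saline 5:5:90, 10 mL/kg; plasma and brain taken at 0.5, 1, 2, 4, 8, 12, 24 h. Drug measured in plasma and cerebellum; 2-AG and arachidonic acid in brain hemisphere, compared with vehicle-treated mice.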

A short description of data set [9]: Volume of distribution in Wistar Hannover rat at 1 mg/kg, iv administered as bolus dose via jugular vein cannula measured up to 24 hrs post dose by HPLC-MS/MS analysis. Type of data set: ADME, organism-based. To be noted: in vivo. The method in brief: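 Rats (n = 2) given 1 mg/kg IV bolus via jugular vein cannula, solution in 3% DMA/10% Solutol HS15/10% Miglyol/77% of 20% SBECD in water, 1 mL/kg. Carotid cannula blood pre-dose and 0.083–24 h; plasma by HPLC-MS/MS; non-compartmental analysis.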

The nature of data set [10]: Volume of distribution in Beagle dog at 1 mg/kg, iv administered via cephalic vein measured up to 24 hrs post dose by HPLC-MS/MS analysis. Format: ADME, organism-based, Canis lupus familiaris. To be noted: in vivo. In a few lines: (§1)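 Fasted male beagles (n = 2), fed ~4 h post-dose, given 1 mg/kg IV bolus via cephalic vein in 3% DMA/10% Solutol HS15/10% Miglyol/77% of 20% SBECD, 0.5 mL/kg. Jugular blood pre-dose and 0.083–24 h; plasma HPLC-MS/MS; non-compartmental analysis.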

Data set [11] deals with T1, Fatty-acid amide hydrolase 1 (Homo sapiens, UniProt O00519).
T1 sequence (O00519 whole entry): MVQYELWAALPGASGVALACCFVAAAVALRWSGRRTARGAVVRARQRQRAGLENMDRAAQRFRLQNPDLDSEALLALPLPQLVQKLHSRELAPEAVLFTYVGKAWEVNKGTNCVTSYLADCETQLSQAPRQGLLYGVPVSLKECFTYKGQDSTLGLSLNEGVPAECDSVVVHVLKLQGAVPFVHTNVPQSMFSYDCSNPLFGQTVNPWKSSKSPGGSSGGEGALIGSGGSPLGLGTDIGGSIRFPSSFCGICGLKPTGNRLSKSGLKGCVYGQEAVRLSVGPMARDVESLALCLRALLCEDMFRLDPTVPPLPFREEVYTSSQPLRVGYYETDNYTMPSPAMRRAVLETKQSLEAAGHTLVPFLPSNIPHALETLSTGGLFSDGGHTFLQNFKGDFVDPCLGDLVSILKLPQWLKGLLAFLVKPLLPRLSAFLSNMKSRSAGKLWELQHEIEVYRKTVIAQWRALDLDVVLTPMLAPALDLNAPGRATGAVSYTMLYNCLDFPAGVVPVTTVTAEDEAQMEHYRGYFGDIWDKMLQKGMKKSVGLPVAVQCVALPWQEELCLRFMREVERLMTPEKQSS
Put plainly: Inhibition of recombinant human FAAH using fluorogenic arachidonoyl-AMC as substrate preincubated for 30 mins followed by substrate addition measured after 60 mins by fluorescence based assay. In a few lines: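 Human recombinant FAAH (0.0125 U final) in 50 mM Tris pH 9.0, 1 mM EDTA, preincubated 30 min at room temperature with compound (30 μM to 0.3 nM final); arachidonoyl-AMC 5 μM added, 60 min reaction, read Ex/Em 355/460. Inhibition vs no-compound and full-inhibition controls; four-parameter fit; geometric mean of ≥3 experiments.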

Data set [12] can be described thus: Intrinsic clearance in human liver microsomes. Format: ADME, microsome. To be noted: read-out: CLH. The method in brief: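 Substrate depletion in human liver microsomes; intrinsic clearance scaled to mL/min/kg.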
A general note: Liver microsomes are vesicles of endoplasmic reticulum, rich in cytochrome P450 enzymes.

Data set [13] relates to Mus musculus. Put plainly: Anti-inflammatory activity in C57BL6J mouse assessed as reduction in LPS-induced TNFalpha levels in brain at 1 mg/kg, sc administered 30 mins after LPS challenge measured at 4 hrs post LPS challenge. Type of data set: functional, organism-based. The method in brief: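 LPS 20 mg/kg IP or saline, then 1 mg/kg SC compound or vehicle at 30 min; hemi-brains taken at 4 h, homogenized in PBS with protease inhibitors, spun 100,000 rcf 45 min at 4°C; IL-1β and TNFα measured by Meso Scale electrochemiluminescence panel, with protein measured by BCA.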

Data set [14] concerns Mus musculus. The data set can be described thus: Anti-inflammatory activity in C57BL6J mouse assessed as reduction in LPS-induced IL-1beta levels in brain at 1 mg/kg, sc administered 30 mins after LPS challenge measured at 4 hrs post LPS challenge. Type of data set: functional, organism-based.
Data set [15] deals with T2, Cannabinoid receptor 1 (Homo sapiens, UniProt P21554). Put plainly: Agonist activity at human CB1 receptor expressed in CHOK1 cells assessed as […] after 20 mins by HTRF assay. Format: functional, cell-based. (TR-FRET usually uses a lanthanide donor and a delayed reading to cut background.)
A short description of data set [16]: Half life in non-human primate at 1 mg/kg, iv administered via cephalic vein measured up to 24 hrs post dose by HPLC-MS/MS analysis. The settings on record: rhesus monkey, in vivo. Format: ADME, organism-based, Macaca mulatta. The method in brief:
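Fasted male non-human primates (n = 2), fed ~1 h post-dose; 1 mg/kg IV bolus via saphenous or cephalic vein in 3% DMA/10% Solutol HS15/10% Miglyol/77% of 20% SBECD, 0.5 mL/kg. Femoral blood pre-dose and 0.083–24 h; plasma HPLC-MS/MS; non-compartmental analysis.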

Data set [17] in a line: Lipophilicity, log D of the compound by HPLC analysis. Type of data set: physicochemical. In a few lines:
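LogD determined by an HPLC-based (eLogD) method.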

Data set [18] is described as follows: Plasma clearance in Beagle dog at 1 mg/kg, iv administered via cephalic vein measured up to 24 hrs post dose by HPLC-MS/MS analysis. Format: ADME, organism-based, Canis lupus familiaris. In a few lines:
as §1

Data set [19] can be described thus: Apprent permeability in RRCK cells. Format: ADME, cell-based, Canis lupus familiaris, MDCKII-LE. The settings on record: dog, MDCK.
Data set [20] deals with T2, Cannabinoid receptor 1. The data set can be described thus: Displacement of [3H]CP55940 from human CB1 receptor expressed in CHOK1 cell membranes at 10 uM after 120 mins by scintillation counting method.
A short description of data set [21]: Ratio of AUClast in C57BL6J mouse brain to plasma at 1 mg/kg, sc measured up to 24 hrs post dose by HPLC-MS/MS analysis. The settings on record: brain and plasma.

Broadly, the inhibition is the drop in the measured response relative to a control, in per cent. As usually defined, the fraction unbound is the share of the substance not bound to proteins or other matrix. As a reminder, the Cmax is the peak of the concentration-time curve. Usually Vd stands for the apparent volume that relates the amount in the body to the concentration in plasma or blood. By IC50 is commonly meant the concentration that inhibits the measured activity by half. Broadly, the EC50 is the concentration needed to bring the measured effect to its halfway point. As usually defined, the half-life is the time needed for the level to fall by half in the phase considered. In general, logD refers to the decadic logarithm of the distribution of all forms, ionised or not, between an organic phase and buffer at a given pH. The low end stands for a more hydrophilic compound, the high end for a more lipophilic compound. What is called clearance is a measure of how efficiently the substance is removed, as volume per time. The Papp is the rate of passage across a membrane or cell layer, normalised by area and donor concentration. Read a low Papp as poor permeation. One may read the Kp as the ratio of the level in a tissue or fluid to that in plasma or blood.

Molecules are shown by their SMILES. Values after ≈ are worked out from the molar mass of the structure shown. Active and inactive are the calls of the source. A value given as a limit tells only on which side of the number the result lay.

T2 sequence (P21554 whole entry): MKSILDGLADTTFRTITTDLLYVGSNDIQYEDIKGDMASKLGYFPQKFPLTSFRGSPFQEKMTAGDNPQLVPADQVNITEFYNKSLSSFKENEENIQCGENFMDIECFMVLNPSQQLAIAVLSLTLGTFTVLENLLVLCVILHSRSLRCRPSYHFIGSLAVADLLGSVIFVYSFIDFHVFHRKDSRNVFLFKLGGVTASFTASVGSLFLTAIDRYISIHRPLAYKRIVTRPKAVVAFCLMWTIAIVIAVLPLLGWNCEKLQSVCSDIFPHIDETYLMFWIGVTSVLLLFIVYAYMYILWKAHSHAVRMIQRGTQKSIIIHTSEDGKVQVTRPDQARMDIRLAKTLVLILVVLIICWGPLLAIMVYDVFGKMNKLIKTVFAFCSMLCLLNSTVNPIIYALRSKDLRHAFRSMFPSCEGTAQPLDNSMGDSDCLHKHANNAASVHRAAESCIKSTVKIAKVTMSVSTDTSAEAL
Sequence of CYP2D6 (P10635 whole entry, canonical isoform): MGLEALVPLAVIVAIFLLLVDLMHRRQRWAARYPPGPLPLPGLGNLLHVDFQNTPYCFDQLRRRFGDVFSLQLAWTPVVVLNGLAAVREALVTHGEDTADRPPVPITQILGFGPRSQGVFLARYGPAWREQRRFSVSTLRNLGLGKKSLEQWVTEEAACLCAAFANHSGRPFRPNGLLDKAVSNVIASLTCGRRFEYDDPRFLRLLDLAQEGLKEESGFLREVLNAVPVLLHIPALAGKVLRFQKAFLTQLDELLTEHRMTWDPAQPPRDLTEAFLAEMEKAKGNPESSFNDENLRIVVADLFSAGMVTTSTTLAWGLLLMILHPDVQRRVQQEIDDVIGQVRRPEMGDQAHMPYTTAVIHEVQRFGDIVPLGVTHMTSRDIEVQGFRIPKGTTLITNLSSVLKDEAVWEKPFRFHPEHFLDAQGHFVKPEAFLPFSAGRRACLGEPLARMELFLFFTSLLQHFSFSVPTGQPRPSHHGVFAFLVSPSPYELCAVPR

Take `O=C(O[C@H](CO)C(F)(F)F)N1C[C@@H]2[C@H](C1)[C@H]2c1ccn(-c2ccc(F)cc2)n1`: the solubility thermodynamic at 24 h in data set [1] stood at 25 µM (≈ 9.98 µg/mL). For the same compound, the Drug metabolism result in [2] is listed as “Metabolite_Detected”. Further, the inhibition at 3 µM at CYP2D6 is < 10%. Further, the inhibition result in the data set filed under Mus musculus [3] and in the data set listed under Mus musculus [7] was “Active” each time. Also, the fraction unbound at 24 h in [4] was 0.00775. The CLint scaled in [5] was 2.22 L/h/kg; in data set [12], < 0.48 L/h/kg. In data set [6], the peak concentration (Cmax) is > 1 µM. In addition, the Time in the data set with Mus musculus [8] is 2 h. Further, the figures for the Vd in data set [9] and in data set [10] were 3.1 L/kg and 1.6 L/kg, respectively. Moreover, the IC50 in data set [11] worked out at 3.1 µM. In addition, the outcome in the data set on Mus musculus [13] and with Mus musculus [14] was Active. The EC50 on Cannabinoid receptor 1 [15] is 1.5 µM. The compound further gave a half-life in [16] of 1.7 h. The logD in [17] worked out at 3.8. The clearance in data set [18] was 1.26 L/h/kg. Further, the Papp in data set [19] amounted to 210 nm/s. The inhibition entry on Cannabinoid receptor 1 [20] was “inactive”. Also, the Kp at 24 h in data set [21] was determined as 2.4.
